# B2AR ag – agonists of human beta-2 adrenergic receptor inducing internalization. Am2.2-beta2AR cells, FAP receptor internalization, flow cytometry. 340,000 compounds, 0.43% hits. response, % (test concentration not listed). P07550;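 active means response above a set limit, near 3 SD of response in nonfluorescent compounds, cut at about 42% in these data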
# L929 necroptosis – blocks zVAD induced death of L929 cells | L929 zVAD necroptosis rescue, ATP luminescence, 24 h; with zVAD 60 µM | viability rescue, % at 10 µM | 220,000 compounds, 0.38% hits | AID 1377;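 active means activation, scaled between plate controls, above about 75%, limit read from the data; inactive means activation under that limit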;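 further: 0% = zVAD with DMSO and 100% = DMSO alone without zVAD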
# TNF death inh – inhibitors of TNF-alpha induced necroptosis in Jurkat FADD-/- cells. Jurkat FADD-/- TNF necroptosis rescue, ATP luminescence, 24 h; 0 = TNF only, 100 = no-TNF cells. 220,000 compounds, 0.068% hits. activation (protection from cell death), % at 10 µM. AID 463075;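 active means activation, meaning protection from cell death, of at least 50% relative to plate controls; inactive means activation below 50%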;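 further: necroptosis triggered by 40 ng/mL TNF-alpha added together with compound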
# Mdm2 ligase inh – inhibitors of human Mdm2 E3 ubiquitin ligase; AID 1230; signal enhancement, % at 5 µM; 210,000 compounds, 0.11% hits; cell-based MDM2 ubiquitination luciferase reporter, 2 h; 0 = plate control, 100 = twice control, blank-subtracted;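 active means signal enhancement of 30% or more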;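 further: luminescence tracks abundance of the self-degrading MDM2-luciferase fusion protein; higher signal means inhibition of MDM2 E3 ligase activity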
# Target sequence (Q00987 whole entry, looked up, the tested form may be a part): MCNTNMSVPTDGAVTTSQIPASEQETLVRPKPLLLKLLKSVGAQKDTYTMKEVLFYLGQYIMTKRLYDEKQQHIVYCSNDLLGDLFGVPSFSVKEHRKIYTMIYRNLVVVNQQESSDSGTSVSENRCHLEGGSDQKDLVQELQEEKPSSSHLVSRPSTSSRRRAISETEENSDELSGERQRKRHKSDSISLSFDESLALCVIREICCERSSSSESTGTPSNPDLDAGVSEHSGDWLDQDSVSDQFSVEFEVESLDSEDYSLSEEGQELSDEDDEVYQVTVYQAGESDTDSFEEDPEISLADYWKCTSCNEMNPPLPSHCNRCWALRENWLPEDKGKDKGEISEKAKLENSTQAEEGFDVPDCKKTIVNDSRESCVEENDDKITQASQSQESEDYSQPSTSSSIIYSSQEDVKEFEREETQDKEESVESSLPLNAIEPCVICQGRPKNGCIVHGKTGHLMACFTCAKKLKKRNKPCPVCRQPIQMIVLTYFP
#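 Material: stable MDM2–luciferase fusion reporter cells / Quantity: 2000 cells/well / Dosing: single 5 µM compound dose, 0.2% final DMSO / Buffer or medium: DMEM / Schedule: 4 h cell settling then 2 h compound exposure, 37 °C / Detection: luminescence with SteadyLite reagent, 15 min at room temperature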
# Dynein cargo inh – blocks dynein driven cargo transport along microtubules; 3617.4 mouse cells, GR-EGFP nuclear translocation imaging; test concentration mostly 20 µM; stimulated with dexamethasone, 1 µM; active compounds read low; z-score, hits read low; 220,000 compounds, 0.47% hits;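 active means plate z-score of nuclear minus cytoplasmic receptor signal below a set negative limit, without overly bright fluorescence or cell loss, cut at about -3.5 in these data, passing the limit was not always enough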;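 further: z-score of nuclear minus cytoplasmic ring GR-EGFP intensity difference per well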
#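 Schedule: 48 h induction, then 1 h compound, then 30 min agonist, 37 °C. Buffer or medium: tetracycline-free induction medium containing charcoal-stripped FBS. Reagent: 1.0 µM final dexamethasone stimulus. Evaluation: nuclear versus cytoplasmic GR-EGFP signal, averaged per well. Signal: high-content fluorescence imaging after fixation.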
# * marks the source's active call; other numbers are inactive results; . = no result shown. Sampled rows, rich in hits. Any-hit rate of the full collection: about 0.97%.
SMILES,B2AR ag,L929 necroptosis,TNF death inh,Mdm2 ligase inh,Dynein cargo inh
COc1ccc(-c2nc(-c3ccccn3)ncc2S(C)(=O)=O)cc1,2.0,1.1,1.3,-4.9,-1.26
COc1ccc2nc(NC(=O)Cc3ccc(OC)c(S(=O)(=O)N4CCOCC4)c3)sc2c1,5.3,91.9*,3.9,-20.9,-0.101
O=C(COc1ccccc1Cl)NC(=O)NC1CCCC1,-4.3,0.8,57.4*,-8.2,-0.237
Cc1cnc(NC(=O)C2(c3ccccc3)CC2)s1,1.4,3.1,62.9*,-13.9,-0.423
COc1ccc(CC(=O)Nc2cccc(-c3nnc(-c4cccc(C)c4)o3)c2)cc1OC,16.8,16.3,-24.0,-25.8,-0.0302
CC(C)(C)c1nnc(N/N=C/c2ccc(Br)cc2)n(N)c1=O,69.6*,0.9,0.7,5.1,-0.316
O=C(CN1CCOCC1)NNc1nc(-c2ccccc2)c2cc(Br)ccc2n1,13.4,0.8,1.5,-9.0,-0.156
N#CC(C#N)=C1C=CC=CN1/C(=C\c1ccco1)C(=O)c1ccc(Cl)cc1,58.3*,-0.5,-1.2,-29.8,-3.48
O=C(Oc1oc(-c2ccco2)nc1C=Nc1ccccc1)c1ccco1,14.4,-0.2,-11.2,1.4,-3.18
COc1ccc(CCNC(=O)COC(=O)c2cnc(C)cn2)cc1OC,1.9,0.7,-0.2,30.7*,0.744
CCCN1C/C(=C/c2cccc([N+](=O)[O-])c2)C(=O)/C(=C/c2cccc([N+](=O)[O-])c2)C1,28.9,9.7,-10.8,27.5,-6.31*
CCOC(=O)CSc1nnc(-c2cccc(Cl)c2)n1CC,-0.3,-0.3,-2.1,-11.2,1.93
CN1CCN(CCCNC(=O)c2ccc(/C=C3\Sc4ccccc4N(Cc4ccc(F)cc4)C3=O)cc2)CC1,98.8*,3.8,-7.4,4.5,-0.18
Cc1ccc(NC(=O)c2cccc(S(=O)(=O)N3CCc4ccccc4C3)c2)nc1,-3.5,.,.,.,.
O=C(Cc1cccs1)N/N=C/C=C/c1ccco1,0.5,0.2,-0.7,8.1,-1.46
COc1ccc(NC(=O)/C(Cl)=C(/Cl)S(=O)Cc2ccc(Cl)cc2)cn1 (stereo unspecified),-401.3,13.7,-14.1,39.3*,-5.44*
CC1=C(C)/C(=N\OS(=O)(=O)c2ccc(C)cc2)C=CC1=O,31.6,0.0,-11.6,19.7,-3.65*
COc1ccc(NC(C)c2ccccc2)cc1 (stereo unspecified),2.3,38.8,51.5*,-11.4,-0.339
CC(C)C(NC(=O)CN(c1cccc(F)c1)S(C)(=O)=O)C(C)C,-3.9,-1.3,-0.3,-10.6,1.68
Cn1nc(C(=O)Nc2nc3ccccc3[nH]2)c2ccccc2c1=O,55.9*,0.3,0.9,-14.9,0.194
CNC(=O)/C(C#N)=C/c1c(N(Cc2ccccc2)Cc2ccccc2)nc2c(C)cccn2c1=O,60.5*,-0.4,-4.3,-17.2,-0.0357
CCn1c(O)c(C=NCc2ccccc2)sc1=S,-7.6,-0.6,68.1*,-8.2,-0.355
CCOC(=O)N1CCC(NC(=O)CN2C(=O)CSc3nc(C)cc(C)c32)CC1,6.0,1.4,1.0,-22.1,-0.728
CCc1noc(C)c1C(=O)N1CCCSC1=Nc1ccccc1C(C)C,7.6,.,.,.,.
O=C1OCC2OC(O)C(O)C(O)C2OC(=O)c2cc(O)c(O)c(O)c2-c2c(O)c(O)c3oc(=O)c4c(c(O)c(O)c5oc(=O)c2c3c54)-c2c1cc(O)c(O)c2O (stereo unspecified),.,0.6,-0.4,2.7,-0.158
SMILES,B2AR ag,L929 necroptosis,TNF death inh,Mdm2 ligase inh,Dynein cargo inh
S=C(Nc1ccccc1)N1N=CCC1c1ccccc1 (stereo unspecified),-3.0,3.0,90.7*,-10.0,-0.446
Clc1ccccc1OCc1nnc(-c2ccccc2)o1,0.7,-0.2,0.3,-3.4,0.0573
O=C(c1ccccc1)c1cc([N+](=O)[O-])ccc1N1CCOCC1,16.1,-0.7,-2.2,-6.0,-0.528
COc1ccc(NC(=O)C(NC(=O)OC(C)(C)C)C(C)OCc2ccccc2)cc1 (stereo unspecified),4.4,-0.1,-2.0,0.9,0.242
O=C1COc2ccc(N3C(=O)C=CC3=O)cc2N1,.,-1.7,0.2,-3.0,-4.02*
COc1ccccc1NC(=O)CCCCCN1C(=O)c2cccc([N+](=O)[O-])c2C1=O,0.3,.,.,.,.
COCCN(C(=O)COC(=O)C12CC3CC(CC(Cl)(C3)C1)C2)c1c(N)n(Cc2ccccc2)c(=O)[nH]c1=O,5.7,.,.,.,.
CC(C)(C)c1nn(-c2ccccc2)c2[nH]c(=O)c(C=O)cc12,55.4*,.,.,.,.
Cn1ccc(NC(=O)Nc2ccc(Cl)cc2Cl)n1,1.9,.,1.0,-3.8,-0.558
